Source: PubChem BioAssay (The Scripps Research Institute Molecular Screening Center)
CHO parental Ca: counter-screen: ATP calcium response change in parental CHO cells; 330,000 compounds, 0.63% hits; parental CHO-K1, ATP-induced calcium, Fluo-8 fluorescence; inhibition, % at 5.6 µM;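 active = inhibition above that plate's mean sample inhibition plus 3 SD, cut at about 26% in these data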;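 also: 0% = ATP-challenged DMSO wells and 100% = DMSO wells without ATP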
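Assay system – parental CHO cells · Reagent – ATP stimulus · Detection – intracellular calcium via Fluo-8 no-wash fluorescent dye · Evaluation – percent inhibition of ATP-evoked calcium rise, normalized to controls · Controls – ATP wells versus no-ATP DMSO wells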
OX1R antag-1: antagonists of human orexin 1 receptor; O43613; CHO/OX1R cells, Fluo-8 calcium fluorescence, orexin A; inhibition, % at 5 µM; 330,000 compounds, 0.43% hits; AID 434989;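 active = inhibition above its plate's threshold, mean inhibition of all tested compounds on the plate plus 3 SD, cut at about 37% in these data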;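 also: 0% = orexin A challenge wells and 100% = SB-334867-A antagonist wells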
Target sequence (O43613 whole entry, looked up): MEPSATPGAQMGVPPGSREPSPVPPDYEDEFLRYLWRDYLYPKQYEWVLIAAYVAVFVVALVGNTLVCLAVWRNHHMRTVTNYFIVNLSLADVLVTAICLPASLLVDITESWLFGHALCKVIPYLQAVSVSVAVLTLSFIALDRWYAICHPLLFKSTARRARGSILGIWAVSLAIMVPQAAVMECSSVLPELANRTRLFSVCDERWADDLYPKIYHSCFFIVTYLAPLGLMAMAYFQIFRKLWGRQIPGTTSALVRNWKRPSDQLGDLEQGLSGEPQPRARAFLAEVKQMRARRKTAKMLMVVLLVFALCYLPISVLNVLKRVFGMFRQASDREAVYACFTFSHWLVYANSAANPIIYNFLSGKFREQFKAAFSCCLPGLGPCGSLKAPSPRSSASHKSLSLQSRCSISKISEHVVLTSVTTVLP
GPR7 antagonist: human neuropeptides B/W receptor 1 antagonism. GPR7-expressing cells, fluorescence antagonist assay. AID 1861. 290,000 compounds, 1.1% hits. inhibition, % at 4.4 µM. P48145; in the data active = inhibition above about 16%, passing the limit was not always enough;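 also: cells stimulated with the agonist NPW; 0% = agonist with vehicle and 100% = vehicle without agonist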
TAAR1 antag: human TAAR1 antagonism | Q96RJ0 | inhibition, % at 3 µM | AID 624466 | 360,000 compounds, 1.5% hits | CHO RD-HGA16 TAAR1, Fluo-8 calcium fluorescence, antagonist;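 active = inhibition above a per-plate cutoff, the mean inhibition of test compounds on that plate plus 3 SD, cut at about 49% in these data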;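 also: 0% = DMSO plus EC80 beta-PEA response and 100% = DMSO alone without agonist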
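Material: RD-HGA16 CHO cells with stable hTAAR1 and Gα16; Dosing: single nominal final test compound concentration of 3 µM; Schedule: seeding 17-24 h prior, 75-min 37 °C, 30-min RT dye loading; Detection: kinetic Fluo-8 calcium fluorescence measurement; Measure: % inhibition from peak post-agonist over basal fluorescence ratio; Benchmarks: vehicle and agonist controls.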
TAAR1 ag: human TAAR1 agonism | Q96RJ0 | CHO RD-HGA16 TAAR1, Fluo-8 calcium fluorescence; vehicle wells 0%, saturating PEA agonist 100% | activation, % at 3 µM | 360,000 compounds, 0.99% hits | AID 624467;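 active = activation above the mean activation of all test compounds in the run plus 3 SD, cut at about 38% in these data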
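Test system: RD-HGA16 (CHO) cells co-expressing Gα16 and hTAAR1 / Benchmarks: DMSO vehicle as 0%, PEA at EC100 as 100% / Repeats: no replicates (n 1) / Measure: % activation from peak over basal fluorescence ratio, DMSO-to-PEA scaled / Timing: 17-24 h plating, Fluo-8 75 min 37 °C, 30 min RT / Technique: kinetic Fluo-8 calcium fluorescence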
OX1R antag-2: antagonists of human orexin 1 receptor (OX1R); 330,000 compounds, 1.8% hits; O43613; inhibition, % at 6.6 µM; AID 485270; OX1R-expressing cells, FRET antagonist read-out; in the data active = inhibition mostly above about 38%, no sharp cut-off; inactive = mostly below about 40%;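 also: 0% = agonist challenge alone and 100% = reference antagonist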
OX1R HTRF conf: OX1R (human) antagonism, HTRF confirmed; inhibition, % at 6.6 µM; shares compounds with OX1R antag-2; AID 492964; OX1R-expressing cells, HTRF antagonist assay; 1,800 compounds, 49% hits; in the data active = inhibition above about 55%;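 also: CHO cells expressing OX1R stimulated with orexin A at about EC80; 0% = agonist challenge alone and 100% = reference antagonist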
CHO-K1 HTRF cnt: signal in parental CHO-K1 cells, OX1R antagonist counter-screen. inhibition, % at 6.6 µM. 1,800 compounds, 48% hits. AID 493232. HTRF counterscreen. shares compounds with OX1R antag-2; in the data active = inhibition above about 17%;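 also: 0% = agonist challenge with vehicle and 100% = vehicle alone without agonist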
* = called active by the depositor. Only some compounds are listed: those with a hit (about 4.6% of all), similar ones and a draw of the others.

For O=C1c2cccc3c(N4CCCCC4)ccc(c23)C(=O)N1c1ccc(Cl)cn1 the results were GPR7 antagonist -3.
Screening COc1ccc(Br)c(C(=O)N2CCN(S(=O)(=O)c3cccs3)CC2)c1 returned CHO parental Ca -6, OX1R antag-1 -17, GPR7 antagonist -9, TAAR1 antag -7, TAAR1 ag 0, OX1R antag-2 136*, OX1R HTRF conf 18 and CHO-K1 HTRF cnt 4.
COc1ccccc1NC(=O)Cc1csc(NC(=O)c2ccccc2)n1 was read as CHO parental Ca -12, OX1R antag-1 -40, GPR7 antagonist 7, TAAR1 antag 9, TAAR1 ag 9 and OX1R antag-2 29.
`COc1cc2nc(/C=C/c3cc(OC)c(OC)c(OC)c3)sc2cc1SC` gave CHO parental Ca -39, OX1R antag-1 24, GPR7 antagonist -8, TAAR1 antag -11, TAAR1 ag 0, OX1R antag-2 79*, OX1R HTRF conf 84* and CHO-K1 HTRF cnt 10.
For CS(=O)(=O)c1cccc(OCCCN2CCC(C(O)(c3ccccc3)c3ccccc3)CC2)c1 the results were TAAR1 antag 11 and TAAR1 ag 15.
Screening COc1ccc2c(c1)O/C(=C\c1sccc1C)C2=O returned CHO parental Ca -19, OX1R antag-1 -12, GPR7 antagonist -11, TAAR1 antag 6, TAAR1 ag -1, OX1R antag-2 81*, OX1R HTRF conf 25 and CHO-K1 HTRF cnt -5.
Screening S=c1nn[nH]c2ccccc12 returned TAAR1 antag -40 and TAAR1 ag 1.
`CCCCCCCCN` gave TAAR1 antag -2 and TAAR1 ag 4.
Screening CCN(c1ccccc1)S(=O)(=O)c1cccc(C(=O)NCC(c2ccco2)N2CCCCC2)c1 (configuration not stated) returned TAAR1 antag -17 and TAAR1 ag 0.
Screening O=C(O)COc1c(Cl)cc(/C=C2/NC(=O)NC2=O)cc1Br returned CHO parental Ca -9, OX1R antag-1 -15, GPR7 antagonist -13, TAAR1 antag 11, TAAR1 ag 1, OX1R antag-2 88*, OX1R HTRF conf 42 and CHO-K1 HTRF cnt 37*.
For Cc1ccc(Cn2ncc3c(N4CCN(Cc5ccc(Cl)cc5)CC4)ncnc32)cc1 the results were CHO parental Ca -23, OX1R antag-1 -30, GPR7 antagonist 1, TAAR1 antag -25, TAAR1 ag 11 and OX1R antag-2 32.
Cn1c(/C=C/c2ccccc2[N+](=O)[O-])nc2ccccc2c1=O was read as GPR7 antagonist -20, TAAR1 antag 10 and TAAR1 ag 5.
For O=C1c2cc(S(=O)(=O)NCCO)ccc2-c2ccc(S(=O)(=O)NCCO)cc21 the results were CHO parental Ca 1, OX1R antag-1 -3, GPR7 antagonist 1, TAAR1 antag 6, TAAR1 ag 2, OX1R antag-2 79*, OX1R HTRF conf 61* and CHO-K1 HTRF cnt 64*.
O=C(NCCN1C(=O)S/C(=C\c2ccc(Cl)c(Cl)c2)C1=O)c1cnccn1 was read as CHO parental Ca -1, OX1R antag-1 -3, GPR7 antagonist -3, TAAR1 antag 19, TAAR1 ag 7 and OX1R antag-2 6.
For O=[N+]([O-])c1ccc(S(=O)(=O)NCC2CCCO2)cc1 (configuration not stated) the results were CHO parental Ca -11, OX1R antag-1 -18, GPR7 antagonist 1, TAAR1 antag 7, TAAR1 ag 0, OX1R antag-2 81*, OX1R HTRF conf 46 and CHO-K1 HTRF cnt 47*.
Screening CCCCC(=O)N/N=C/c1ccc(-c2ccc([N+](=O)[O-])cc2)o1 returned CHO parental Ca -8, OX1R antag-1 -19, GPR7 antagonist -6, TAAR1 antag -10, TAAR1 ag -2, OX1R antag-2 102*, OX1R HTRF conf 30 and CHO-K1 HTRF cnt -15.
